Laboratory results from ChEMBL document CHEMBL1147889, “Synthesis of 6- and 9-alkylaminomethyl furoflavones as gastroprotective agents” (2007).

Assays:
Type in all cases: functional, Stomach
Rattus norvegicus [1] = assay: Gastroprotective activity against ethanol-induced gastric ulcer in fasted rat accessed as number of ulcer at 20 mg/kg, ip; settings: route intraperitoneal
How it was run: (§1)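 Rats housed singly, fasted 36 h; test drug given, then 1 h later ulcer induced by oral 1 ml 70% ethanol in distilled water. Killed by cervical dislocation 1 h after ethanol; stomach opened along greater curvature, saline-rinsed, pinned flat. Ulcers counted; each lesion length measured by Vernier caliper, summed as ulcer index. Mean, SD, SE; one-way ANOVA then LSD pairwise test.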

Rattus norvegicus [2] = assay: Gastroprotective activity against ethanol-induced gastric ulcer in fasted rat accessed as gastric ulcer index at 20 mg/kg, ip; settings: route intraperitoneal; how it was run: as §1
Rattus norvegicus [3] = organism: Rattus norvegicus; assay: Preventive index against ethnol-induced gastric ulcer rat in treated group to control group
How it was run: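 Preventive index = percentage inhibition of gastric mucosal damage: PI = 100 − (ulcer index of treated group / ulcer index of control group × 100). Ulcer index is the summed caliper-measured lesion lengths, taken 1 h after oral 1 ml 70% ethanol in 36 h fasted rats dosed 1 h before ethanol. Compared by one-way ANOVA.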

Row | Compound | Activity (Rattus norvegicus [1]) | Activity (Rattus norvegicus [2]) | Preventive_index (Rattus norvegicus [3])
1 | COc1c2ccoc2cc2oc(-c3ccc(Cl)cc3)cc(=O)c12 | 25.5 | 33.2 mm | 34.5
2 | COc1c2occc2c(OC)c2c(=O)c(CN3CCN(C)CC3)c(-c3cccnc3)oc12 | 18.8 | 28.2 mm | 44.4
3 | COc1c2ccoc2cc2oc(-c3ccccc3)c(CN3CCOCC3)c(=O)c12 | 21.8 | 29.6 mm | 41.6
4 | COc1ccc(-c2cc(=O)c3c(OC)c4ccoc4cc3o2)cc1 | 19.7 | 24 mm | 52.6
5 | O=c1cc(-c2ccccc2)oc2cc3occc3c(O)c12 | 25.5 | 38.3 mm | 24.3
6 | COc1c2ccoc2c(CN2CCOCC2)c2oc(-c3cccnc3)cc(=O)c12 | 25 | 40.8 mm | 19.5
7 | COc1c2ccoc2c(CN2CCN(C)CC2)c2oc(-c3cccnc3)cc(=O)c12 | 23.7 | 29.7 mm | 41.5
8 | O=c1cc(-c2ccc(Cl)cc2)oc2cc3occc3c(O)c12 | 22.2 | 33.5 mm | 33.9
9 | O=c1cc(-c2ccc(Cl)cc2)oc2c(CN3CCOCC3)c3occc3c(O)c12 | 28.5 | 42.5 mm | 16.1
10 | COc1c2ccoc2cc2oc(-c3cccnc3)c(CN(C)C)c(=O)c12 | 21.2 | 31 mm | 38.8
11 | COc1c2ccoc2c(CN2CCOCC2)c2oc(-c3ccccc3)cc(=O)c12 | 27.8 | 39.8 mm | 21.4
12 | COc1c2ccoc2c(CN2CCOCC2)c2oc(-c3ccc(Cl)cc3)cc(=O)c12 | 26 | 37.2 mm | 26.6
13 | O=c1cc(-c2ccccc2)oc2c(CN3CCOCC3)c3occc3c(O)c12 | 26.5 | 37.5 mm | 26
14 | COc1c2ccoc2cc2oc(-c3ccccc3)cc(=O)c12 [PINNATIN] | 23.7 | 34.8 mm | 31.3
